In the library only some 3.6% were active in any assay of this set; here they are far more common.
ZTA DNA inh = ZTA (EBV) inhibition in EBNA-1 counter-screen. ZTA-DNA binding, fluorescence polarization. inhibition, % at 11 µM. hit rate 0.15% among 320,000; in the data active = inhibition above about 33%
Target sequence (P03206 whole entry, looked up): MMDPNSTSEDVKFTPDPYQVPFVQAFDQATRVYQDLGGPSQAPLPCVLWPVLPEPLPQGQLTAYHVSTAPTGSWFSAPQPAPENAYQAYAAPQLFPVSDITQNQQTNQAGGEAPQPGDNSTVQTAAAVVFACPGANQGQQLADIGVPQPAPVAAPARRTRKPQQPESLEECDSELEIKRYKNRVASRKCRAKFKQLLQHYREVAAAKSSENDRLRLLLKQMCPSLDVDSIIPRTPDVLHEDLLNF
EBNA-1 inh = blocks EBNA-1 binding to DNA | EBNA-1 DNA binding, fluorescence polarization | inhibition, % at 14.8 µM | hit rate 0.34% among 300,000; in the data active = inhibition above about 28%
FGF22 binding = shifts melting point of recombinant human FGF22. Q9HCT0. recombinant FGF22 thermal shift, SYPRO orange fluorescence; percent of sucrose octasulfate shift, DMSO zero. activity (Tm shift, normalised), % at 9.99 µM. hit rate 1.5% among 340,000. AID 651658;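 active = mean Tm shift, scaled 0 neutral to 100 positive control, at about 1.3% or above, every replicate too, limit read from the data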
Target sequence (Q9HCT0 whole entry, looked up): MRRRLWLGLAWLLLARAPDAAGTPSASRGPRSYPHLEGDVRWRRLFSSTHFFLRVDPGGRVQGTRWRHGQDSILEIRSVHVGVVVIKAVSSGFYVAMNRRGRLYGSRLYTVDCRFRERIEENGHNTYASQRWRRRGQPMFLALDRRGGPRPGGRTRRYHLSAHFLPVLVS
GRIN3A LBD mod = modulates the human NR3A ligand-binding domain. NR3A LBD differential scanning fluorimetry, Tm shift; 0% = protein alone, 100% = glycine-bound protein. Tm shift relative to glycine control, % at 25 µM. hit rate 2.5% among 340,000. AID 1259313;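 active = melting temperature shift of at least 10% of the positive control shift, at one fixed dose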
DNA FID counter-1 = fluorescent intercalator displacement, NS3 helicase counter-screen | DNA fluorescent intercalator displacement, fluorescence | inhibition, % at 7.9 µM | hit rate 0.17% among 290,000;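 also: 0% = vehicle and 100% = reference compound; higher means more ethidium bromide displaced from hairpin DNA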
NS3 helicase inh = inhibitors of Hepatitis C virus NS3 helicase; NS3 helicase DNA unwinding, Cy5 molecular beacon fluorescence; inhibition, % at 10.9 µM; hit rate 0.56% among 290,000; AID 1800;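 active = inhibition above the mean of all tested compounds plus 3 SD, set per campaign, cut at about 35% in these data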;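 also: 0% = DMSO wells and 100% = thioflavine S control wells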
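Measured by: Cy5 fluorescence, 0 and 60 min reads / Assay system: NS3 helicase fragment of HCV / Control set: low DMSO, high thioflavine S at 110 µM / Times: 1 h reaction at 25 °C, ATP-initiated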
NS3 hel confirm = HCV NS3 helicase inhibition, confirmation assay; shares compounds with NS3 helicase inh; NS3 helicase DNA unwinding, Cy5 molecular beacon fluorescence; inhibition, % at 10.9 µM; hit rate 31% among 1,600; AID 1943;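 active = inhibition above the mean of all tested compounds plus 3 SD, cutoff set per campaign, cut at about 36% in these data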
DNA FID counter-2 = counter-screen for HCV NS3 helicase inhibitors: DNA intercalator displacement; shares compounds with NS3 helicase inh; DNA fluorescent intercalator displacement, fluorescence; inhibition, % at 7.9 µM; hit rate 4% among 1,600;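 also: 0% = vehicle and 100% = reference compound; higher means more displacement of ethidium bromide from the DNA hairpin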
FID counter DR = DNA intercalator displacement in dose response; shares compounds with NS3 helicase inh; fluorescent intercalator displacement from DNA, fluorescence; 120 tested, under 10 active; IC50, µM; call rule not given here
* marks the source's active call; other numbers are inactive results; x = no result shown. Rule as the data show it, unless noted: active = inhibition above about 37%; inactive = the rest.

SMILES	ZTA DNA inh	EBNA-1 inh	FGF22 binding	GRIN3A LBD mod	DNA FID counter-1	NS3 helicase inh	NS3 hel confirm	DNA FID counter-2	others
O=C(N/N=C/c1cc(Cl)c(O)c(Cl)c1)c1cc2c(ccc3ccccc32)o1	12	11	0	6	-36	45*	53*	-6	FID counter DR=>79
C[C@@H]1CN([C@@H](C)CO)C(=O)c2cc(NC(=O)C3CCCCC3)ccc2O[C@@H](C)CCCCO[C@H]1CN(C)C(=O)NC1CCCCC1	x	x	0	x	x	x	x	x
Cc1ccccc1OCc1nnc(SC(C)C(=O)O)n1-c1ccccc1 (configuration not stated)	x	x	0	x	x	x	x	x
CCNc1ccc(Br)cc(C(=O)/C=C/c2ccc3c(c2)OCO3)c1=O	6	12	x	-4	-22	47*	41*	-5
CSC[C@@H]1NC(=S)N(c2ccc(C)cc2)C1=O	-13	15	0	5	-13	36*	-12	17
Cc1noc(C)c1S(=O)(=O)Nc1ccc2c(c1)C(=O)N([C@@H](C)CO)C[C@@H](C)[C@@H](CN(C)Cc1ccc3c(c1)OCO3)O2	x	x	0	x	x	x	x	x
O=C(NC(=S)Nc1ccc(-c2ccc(CO)o2)cc1)c1cccs1	8	-9	x	-4	-19	37*	40*	13
O=C(C=C1SCCS1)/C=C/c1ccco1	2	8	x	0	-23	38*	34	3
CCS(=O)(=O)Nc1ccc2c(c1)C(=O)N(C)[C@@H]1CC[C@@H](CC(=O)OC)O[C@H]1CO2	x	x	0	x	x	x	x	x
Cc1ccc(S(=O)(=O)N[C@@H]2CC[C@H](CC(=O)NCCN3CCCCC3)O[C@@H]2CO)cc1	x	x	0	x	x	x	x	x
CC[C@H]1OC(=O)[C@H](C)[C@@H](O[C@H]2C[C@@](C)(OC)[C@@H](O)[C@H](C)O2)[C@H](C)[C@@H](O[C@@H]2O[C@H](C)C[C@H](N(C)C)[C@H]2O)[C@](C)(O)C[C@@H](C)C(=O)[C@H](C)[C@@H](O)[C@]1(C)O	2	11	0	-1	-14	47*	75*	-25
Cc1cccc(N2C(=O)C(O)=C(C(=O)c3cccs3)C2c2ccc(C(C)C)cc2)n1 (configuration not stated)	5	12	0	-6	-35	55*	78*	-10	FID counter DR=>79
Cc1nnc(SCC(=O)Nc2cccc(S(=O)(=O)N3CCCCC3)c2)s1	9	x	0	4	x	x	x	x
C[C@@H]1CN([C@H](C)CO)S(=O)(=O)c2ccc(-c3ccc(F)cc3)cc2O[C@H]1CN(C)C(=O)Nc1ccccc1F	x	x	0	x	x	x	x	x
CNc1ccc(Br)cc(C(=O)/C=C/c2ccc(Cl)cc2Cl)c1=O	6	-7	0	-3	-11	38*	74*	14	FID counter DR=>79
C#CCOCCOCCOCCNc1nc(N2CCN(C(=O)C([C@@H](C)CC)n3cc(C(N)CC(C)C)nn3)CC2)nc(N2CCN(C(=O)[C@H](CCC(=O)O)n3cc(C(N)Cc4ccc(O)cc4)nn3)CC2)n1 (some centres not stated)	-5	5	x	0	16	-45	x	x
CN1C(=O)Nc2cccc3cccc1c23	-5	6	0	-3	-9	42*	-12	6
COc1ccc(N(CC(=O)Nc2cccc(C)c2)S(=O)(=O)c2ccc(C)cc2)cc1OC	10	21	0	1	-19	92*	-6	-3
CCOC(=O)c1c(CC(C)C)csc1NC(=O)c1ccccc1C(=O)O	12	1	0	-2	-22	50*	71*	-16
COc1ccc(OC)c(NC(=O)CN2C(=O)C(=O)N(Cc3ccccc3)C2=O)c1	-8	x	0	0	x	x	x	x
Cc1ccc(C(=O)/C=C/c2cc(Br)cc(Br)c2O)o1	16	-1	0	-14	-25	37*	48*	8	FID counter DR=>79
Cc1sc2nc3c(SC(C)C(=O)O)cc(C(=O)c4ccccc4O)cn3c(=O)c2c1C (configuration not stated)	22	15	x	-19	-21	45*	70*	56*
CC(C)Nc1nc(-c2cccnc2)nc(-c2ccc(Cl)cc2)c1C#N	8	-9	0	-1	-13	-6	x	x
COc1ccc(Nc2nc(Cl)nc(Nc3ccc(OC)cc3OC)n2)c(OC)c1	-17	4	0	-7	-7	-25	x	x
C[C@@H]1CCCCO[C@@H](CN(C)C(=O)c2ccncc2)[C@@H](C)CN([C@H](C)CO)C(=O)c2cc(NS(=O)(=O)c3cn(C)cn3)ccc2O1	x	x	1	x	x	x	x	x
SMILES	ZTA DNA inh	EBNA-1 inh	FGF22 binding	GRIN3A LBD mod	DNA FID counter-1	NS3 helicase inh	NS3 hel confirm	DNA FID counter-2	others
COc1ccc(NC(=O)CN(C)C(=O)c2cn(-c3ccccc3)nc2-c2ccc(F)cc2)cc1	0	x	0	2	x	x	x	x
COCCNC(=O)C[C@H]1C[C@@H]2c3cc(NC(=O)C4CCOCC4)ccc3O[C@@H]2[C@@H](CO)O1	x	x	0	x	x	x	x	x
O=C(/C=C/c1ccccc1)c1ccccc1	11	3	0	1	-1	-8	x	x
C=CCOc1cccc(C2C(C(=O)c3ccco3)=C(O)C(=O)N2Cc2ccco2)c1 (configuration not stated)	-4	0	0	3	-46	38*	23	-16
CCOC(=O)N1CCC(c2cc(=O)n3[nH]c(C)c(-c4ccc(F)cc4)c3n2)CC1	0	-3	0	-15	-38	6	x	x
Cc1ccc(C2C(C#N)=C(N)SC(N)=C2C#N)c(C)c1	-1	6	x	-12	2	36*	-15	6
COc1ccc(CCNC(=O)C2CC(=O)N(C3CCCCC3)C2)cc1OC (configuration not stated)	-11	-8	0	-1	-30	96*	0	-1
O=C(N/N=C/c1cc([N+](=O)[O-])ccc1O)C(O)(c1ccccc1)c1ccccc1	-13	-13	0	5	-1	46*	-8	19
CCC(=O)N1C[C@@H]2[C@H](c3ccccc31)[C@H](CO)N2Cc1ccccc1Cl	x	x	0	x	x	x	x	x
CC1S/C(=N/N=C2CCCCC2)NC1=O (configuration not stated)	-9	-12	0	-1	-1	3	x	x
COC(=O)NCC(c1ccco1)N1CCN(c2ccc(OC)cc2)CC1 (configuration not stated)	-19	-6	0	2	-7	-6	x	x
CCCNC(=O)N1C[C@H](C)[C@@H](OC)CN(C)C(=O)c2cc(NC(C)=O)ccc2OC[C@@H]1C	x	x	0	x	x	x	x	x
CCCCn1c(N)c(NCCC(C)C)c(=O)[nH]c1=O	-10	-1	0	-3	-19	45*	-15	-13
O=C1NC(=S)S/C1=C\c1ccc(SCc2ccco2)o1	92*	27	x	-3	1	76*	81*	31
O=C(CN1CCCC1)NCC(=O)Nc1ccc(F)cc1	2	-10	0	-1	5	-1	x	x
CO[C@H]1CN(C)C(=O)c2ccc(NC(=O)C3CCCC3)cc2OC[C@H](C)N(C)C[C@H]1C	x	x	0	x	x	x	x	x

High-throughput results: PubChem, several laboratories
